The text below walks through data of ChEMBL document CHEMBL4673370, “Modifications at C(5) of 2-(2-Pyrrolidinyl)-Substituted 1,4-Benzodioxane Elicit Potent α4β2 Nicotinic Acetylcholine Receptor Partial Agonism with High Selectivity over the α3β4 Subtype” (J Med Chem, 2020).

For assay [1], the target named is T1, Neuronal acetylcholine receptor; alpha3/beta4 (Homo sapiens, UniProt P30926+P32297). Put plainly: Displacement of [3H]-epibatidine from human alpha3beta4 transfected in HEK293 cell membranes preincubated for 5 mins followed by [3H]-epibatidine addition and measured after overnight incubation by liquid scintillation beta counter analysis. The arrangement: species or system Membrane. Summed up: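 Membranes (rat cerebral cortex for α4β2; HEK cells stably transfected with human α3β4) were pre-exposed to rising compound concentrations for 5 min. They were then incubated overnight at 4 °C with [3H]epibatidine (0.1 nM for α4β2, 0.25 nM for α3β4). Samples were filtered on PEI-soaked GFC filters and counted by β scintillation. Nonspecific binding was set with 100 nM epibatidine.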
On the technique in general: In a radioligand displacement assay an active substance lowers the binding of a labelled ligand.

The target of assay [2] is Neuronal acetylcholine receptor subunit alpha-7 (Rattus norvegicus, UniProt Q05941). Put plainly: Displacement of [125I]alpha-bungarotoxin from alpha7nAChR in rat hippocampus membranes preincubated for 5 mins followed by [125I]alpha-bungarotoxin addition and measured after overnight incubation by liquid scintillation beta counter analysis. Format: cell membranes, Membrane.

For assay [3], the target named is Neuronal acetylcholine receptor; alpha4/beta2 (Rattus norvegicus, UniProt P09483+P12390). Put plainly: Displacement of [3H]-Epibatidine from alpha4beta2 nAChR in rat cerebral cortex membrane preincubated for 5 mins followed by [3H]-Epibatidine addition and measured after overnight incubation by liquid scintillation beta counter analysis. Format: cell membranes. Summed up: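 Membranes (rat cerebral cortex for α4β2; HEK cells stably transfected with human α3β4) were pre-exposed to rising compound concentrations for 5 min. Samples were filtered on PEI-soaked GFC filters and counted by β scintillation. Nonspecific binding was set with 100 nM epibatidine.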

The next assay relates to GH4-C1. Put plainly: Agonist activity at human alpha4beta2 S108A mutant transfected in rat GH4-C1 cells assessed as maximum response at holding potential of -70 mV by whole cell patch clamp electrophysiology method relative to ACh. Format: cell-based. A digest of the protocol: (§1)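 GH4C1 cells were transiently transfected by magnetofection with 0.5 μg of each human subunit cDNA (wild-type or S108A α4β2; α3β4). Whole-cell currents were recorded in HEPES-buffered saline at pH 7.3, with CsCl/BAPTA pipettes and fast perfusion of agonist. Concentrations were applied sequentially, and peak currents were normalized to 100 μM ACh on the same cell. EC50, Imax and Hill coefficient came from a Hill-equation fit.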
On the technique in general: The patch-clamp technique gives a direct electrical read-out from membranes.

The nature of assay [4]: Selectivity index, ratio of Ki for displacement of [3H]-Epibatidine from wild type human alpha4beta2 nAChR transfected in Hela cell membrane to Ki for displacement of [3H]-Epibatidine from human alpha4beta2 nAChR S108A mutant transfected in Hela cell membrane. The format is cell membranes. A digest of the protocol:
(§2)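 HeLa cells were transiently transfected (JetPEI) with 7.5 μg each of α4 and β2 (wild-type or mutant) cDNA and harvested after 24 h. Membranes were pre-exposed to compounds for 5 min, then incubated overnight at 4 °C with 0.1 nM [3H]epibatidine, filtered and counted by β scintillation. Ki came from the Cheng–Prusoff equation, three independent experiments in duplicate.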

Assay [5] addresses T2, Neuronal acetylcholine receptor; alpha4/beta2 (Homo sapiens, UniProt P17787+P43681). Put plainly: Displacement of [3H]-epibatidine from wild type human alpha4beta2 nAChR transfected in human Hela cell membranes preincubated for 5 mins followed by [3H]-epibatidine addition and measured after overnight incubation by liquid scintillation beta counter analysis. Summed up:
as §2

Assay [6] can be described thus: Agonist activity at human alpha4beta2 S108A mutant transfected in rat GH4-C1 cells at holding potential of -70 mV by whole cell patch clamp electrophysiology method. Format: cell-based. A digest of the protocol: as §1
For assay [7], the target named is T1, Neuronal acetylcholine receptor; alpha3/beta4. Put plainly: Partial agonist activity at human alpha3beta4 transfected in rat GH4-C1 cells assessed as maximum response at holding potential of -70 mV by whole cell patch clamp electrophysiology method relative to ACh. The format is cell-based. A digest of the protocol:
as §1

In assay [8] the target is T2, Neuronal acetylcholine receptor; alpha4/beta2. Put plainly: Agonist activity at wild type human alpha4beta2 transfected in rat GH4-C1 cells at holding potential of -70 mV by whole cell patch clamp electrophysiology method. The format is cell-based. Summed up:
as §1

The target in assay [9] is T1, Neuronal acetylcholine receptor; alpha3/beta4. Put plainly: Antagonist activity at human alpha3beta4 transfected in rat GH4-C1 cells assessed as inhibition of ACh-induced response at holding potential of -70 mV by whole cell patch clamp electrophysiology method. The format is cell-based.
Assay [10] deals with T2, Neuronal acetylcholine receptor; alpha4/beta2. Put plainly: Partial agonist activity at wild type human alpha4beta2 transfected in rat GH4-C1 cells assessed as maximum response at holding potential of -70 mV by whole cell patch clamp electrophysiology method relative to ACh. Format: cell-based. Summed up:
as §1

For assay [11] the target is unchanged. Put plainly: Partial agonist activity at human alpha4beta2 transfected in rat GH4-C1 cells at holding potential of -70 mV by whole cell patch clamp electrophysiology method. Format: cell-based. A digest of the protocol:
as §1

The nature of assay [12]: Displacement of [3H]-epibatidine from human alpha4beta2 nAChR S108A mutant transfected in human Hela cell membranes preincubated for 5 mins followed by [3H]-Epibatidine addition and measured after overnight incubation by liquid scintillation beta counter analysis. Summed up:
as §2

Assay [13] concerns the target T2, Neuronal acetylcholine receptor; alpha4/beta2. Put plainly: Partial agonist activity at human alpha4beta2 transfected in rat GH4-C1 cells assessed as maximum response at holding potential of -70 mV by whole cell patch clamp electrophysiology method relative to ACh. The format is cell-based. Summed up: as §1
For assay [14], the target named is T1, Neuronal acetylcholine receptor; alpha3/beta4. Put plainly: Partial agonist activity at human alpha3beta4 transfected in rat GH4-C1 cells at holding potential of -70 mV by whole cell patch clamp electrophysiology method. The format is cell-based. Summed up: as §1

pEC50, pIC50, pKi: −log10 of the molar value.

Chain of Neuronal acetylcholine receptor subunit alpha-7 (Q05941 whole entry): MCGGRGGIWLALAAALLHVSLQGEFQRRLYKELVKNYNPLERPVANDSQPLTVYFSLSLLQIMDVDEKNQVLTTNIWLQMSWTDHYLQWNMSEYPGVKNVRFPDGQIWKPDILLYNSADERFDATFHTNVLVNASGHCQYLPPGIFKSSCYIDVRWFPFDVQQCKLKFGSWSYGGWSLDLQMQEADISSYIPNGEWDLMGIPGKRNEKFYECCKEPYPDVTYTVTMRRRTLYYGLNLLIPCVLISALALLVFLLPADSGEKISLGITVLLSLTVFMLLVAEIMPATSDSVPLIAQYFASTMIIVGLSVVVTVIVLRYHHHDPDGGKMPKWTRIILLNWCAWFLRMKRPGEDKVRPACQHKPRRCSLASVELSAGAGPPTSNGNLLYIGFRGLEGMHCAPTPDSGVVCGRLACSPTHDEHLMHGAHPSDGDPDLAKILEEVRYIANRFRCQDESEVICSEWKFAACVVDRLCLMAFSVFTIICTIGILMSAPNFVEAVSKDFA
T2 sequence (P17787 whole entry): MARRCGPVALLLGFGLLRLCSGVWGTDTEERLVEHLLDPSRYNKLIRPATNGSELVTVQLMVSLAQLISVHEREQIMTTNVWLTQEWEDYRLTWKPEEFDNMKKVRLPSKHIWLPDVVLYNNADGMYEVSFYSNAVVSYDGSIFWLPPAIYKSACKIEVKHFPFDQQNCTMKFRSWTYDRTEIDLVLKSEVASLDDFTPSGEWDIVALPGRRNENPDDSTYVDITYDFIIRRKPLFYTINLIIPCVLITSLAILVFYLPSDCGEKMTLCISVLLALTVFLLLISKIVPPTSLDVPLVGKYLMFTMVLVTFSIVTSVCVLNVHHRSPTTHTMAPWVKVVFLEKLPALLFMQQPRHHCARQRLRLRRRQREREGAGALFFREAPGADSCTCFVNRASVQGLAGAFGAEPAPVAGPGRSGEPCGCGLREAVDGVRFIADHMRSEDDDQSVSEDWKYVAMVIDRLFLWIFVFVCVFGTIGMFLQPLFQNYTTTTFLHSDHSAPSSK
T2 sequence (P43681 whole entry): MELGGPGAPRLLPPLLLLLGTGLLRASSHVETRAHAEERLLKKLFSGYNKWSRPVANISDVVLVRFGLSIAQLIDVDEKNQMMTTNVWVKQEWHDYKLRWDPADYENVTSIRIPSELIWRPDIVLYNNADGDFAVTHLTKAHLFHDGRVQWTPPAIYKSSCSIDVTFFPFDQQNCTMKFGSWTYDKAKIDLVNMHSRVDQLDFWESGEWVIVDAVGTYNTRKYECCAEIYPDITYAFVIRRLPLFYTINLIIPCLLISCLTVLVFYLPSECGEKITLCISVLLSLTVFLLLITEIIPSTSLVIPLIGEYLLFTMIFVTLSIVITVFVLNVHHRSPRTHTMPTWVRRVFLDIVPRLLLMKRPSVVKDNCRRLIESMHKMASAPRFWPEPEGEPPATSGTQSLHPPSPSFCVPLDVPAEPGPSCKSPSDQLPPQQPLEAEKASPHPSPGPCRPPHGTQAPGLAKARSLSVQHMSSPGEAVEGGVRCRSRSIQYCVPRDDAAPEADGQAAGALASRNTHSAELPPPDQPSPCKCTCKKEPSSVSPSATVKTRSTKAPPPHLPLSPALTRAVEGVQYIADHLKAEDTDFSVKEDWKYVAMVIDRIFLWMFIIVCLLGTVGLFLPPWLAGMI
Chain of Neuronal acetylcholine receptor; alpha4/beta2 (Rattus norvegicus, UniProt P09483+P12390) (P09483 whole entry): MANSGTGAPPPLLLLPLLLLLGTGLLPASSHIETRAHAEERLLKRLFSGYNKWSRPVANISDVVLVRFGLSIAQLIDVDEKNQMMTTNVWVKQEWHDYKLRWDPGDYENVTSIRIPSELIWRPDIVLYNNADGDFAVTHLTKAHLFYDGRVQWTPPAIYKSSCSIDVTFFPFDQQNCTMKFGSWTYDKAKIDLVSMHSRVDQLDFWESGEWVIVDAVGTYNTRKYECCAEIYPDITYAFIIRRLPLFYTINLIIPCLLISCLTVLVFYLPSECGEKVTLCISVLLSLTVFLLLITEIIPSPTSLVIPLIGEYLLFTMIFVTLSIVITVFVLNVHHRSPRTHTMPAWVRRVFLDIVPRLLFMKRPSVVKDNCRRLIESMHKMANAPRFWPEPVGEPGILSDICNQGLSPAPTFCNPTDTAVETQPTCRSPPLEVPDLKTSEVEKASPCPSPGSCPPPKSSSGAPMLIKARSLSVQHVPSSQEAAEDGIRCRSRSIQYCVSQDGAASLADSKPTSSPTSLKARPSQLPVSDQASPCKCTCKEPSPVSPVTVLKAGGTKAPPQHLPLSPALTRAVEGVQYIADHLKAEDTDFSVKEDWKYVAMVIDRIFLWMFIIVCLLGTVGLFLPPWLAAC
Chain of Neuronal acetylcholine receptor; alpha4/beta2 (Rattus norvegicus, UniProt P09483+P12390) (P12390 whole entry): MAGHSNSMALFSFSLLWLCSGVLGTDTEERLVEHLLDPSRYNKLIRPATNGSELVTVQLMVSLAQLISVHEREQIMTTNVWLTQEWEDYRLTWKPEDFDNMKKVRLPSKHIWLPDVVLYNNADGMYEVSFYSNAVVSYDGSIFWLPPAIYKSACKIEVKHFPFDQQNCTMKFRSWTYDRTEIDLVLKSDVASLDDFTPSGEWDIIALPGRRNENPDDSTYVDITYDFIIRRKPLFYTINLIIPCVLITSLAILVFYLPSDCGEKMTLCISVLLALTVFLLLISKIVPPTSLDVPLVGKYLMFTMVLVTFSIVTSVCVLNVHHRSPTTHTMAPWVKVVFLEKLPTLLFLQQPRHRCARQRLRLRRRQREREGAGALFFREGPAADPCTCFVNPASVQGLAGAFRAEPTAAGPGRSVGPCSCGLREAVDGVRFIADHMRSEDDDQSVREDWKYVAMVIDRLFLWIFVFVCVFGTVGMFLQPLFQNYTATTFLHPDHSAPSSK
T1 sequence (P30926 whole entry): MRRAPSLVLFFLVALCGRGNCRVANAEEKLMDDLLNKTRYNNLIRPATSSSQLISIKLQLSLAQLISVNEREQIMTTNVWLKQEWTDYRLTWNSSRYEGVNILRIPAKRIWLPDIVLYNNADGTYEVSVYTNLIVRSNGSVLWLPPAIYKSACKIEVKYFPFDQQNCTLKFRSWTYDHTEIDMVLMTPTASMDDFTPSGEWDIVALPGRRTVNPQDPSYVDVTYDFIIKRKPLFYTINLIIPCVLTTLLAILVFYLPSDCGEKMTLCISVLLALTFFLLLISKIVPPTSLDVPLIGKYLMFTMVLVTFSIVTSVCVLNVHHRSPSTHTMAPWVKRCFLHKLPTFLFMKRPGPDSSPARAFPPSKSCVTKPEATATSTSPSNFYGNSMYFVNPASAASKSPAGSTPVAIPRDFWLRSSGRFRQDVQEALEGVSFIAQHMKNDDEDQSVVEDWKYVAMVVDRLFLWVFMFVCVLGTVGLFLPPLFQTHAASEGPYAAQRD
T1 sequence (P32297 whole entry): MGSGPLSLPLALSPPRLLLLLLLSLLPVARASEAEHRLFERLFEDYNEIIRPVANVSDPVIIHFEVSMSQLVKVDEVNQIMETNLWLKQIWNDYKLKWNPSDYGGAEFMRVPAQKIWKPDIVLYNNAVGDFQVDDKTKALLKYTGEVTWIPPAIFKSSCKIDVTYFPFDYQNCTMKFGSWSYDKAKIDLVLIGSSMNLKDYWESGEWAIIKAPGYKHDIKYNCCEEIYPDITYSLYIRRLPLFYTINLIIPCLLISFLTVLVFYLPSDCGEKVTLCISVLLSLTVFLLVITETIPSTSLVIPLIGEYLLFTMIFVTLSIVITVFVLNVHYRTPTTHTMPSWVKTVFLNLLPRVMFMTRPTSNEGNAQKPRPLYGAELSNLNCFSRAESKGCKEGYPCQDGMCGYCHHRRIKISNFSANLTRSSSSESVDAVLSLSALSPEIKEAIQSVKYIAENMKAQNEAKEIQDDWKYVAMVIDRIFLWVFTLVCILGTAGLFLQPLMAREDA

Consider `CN1CCC[C@H]1[C@H]1COc2cc(O)ccc2O1`, for which the pKi in assay [1] was 5.22; in assay [2], 4.98; in assay [3], 4.15.
With `CN1CCC[C@H]1[C@@H]1COc2cc(-c3ccccc3)ccc2O1`, the pKi in [1] is 5.27; in assay [2], 5.09; in [3], 4.23.
Regarding `CC(=O)Nc1ccc2c(c1)O[C@@H]([C@@H]1CCCN1C)CO2`, the pKi in assay [1] is 5.06; in assay [3], 4.34.
Regarding `CN1CCC[C@H]1[C@@H]1COc2c(N)cccc2O1`, the values for the negative-log Ki (pKi) in assay [1], in assay [2] and in [3] were 5.41, 3.96 and 5.15, respectively.
In the case of `CN(C)c1ccc2c(c1)O[C@H]([C@@H]1CCCN1C)CO2`, the results for the pKi in assay [1] and in assay [3] were 5.66 and 3.83, respectively.
Turning to `CN1CCC[C@H]1[C@@H]1COc2ccc([N+](=O)[O-])cc2O1`, the pKi in assay [1] was 5.35; in [2], 4.98; in assay [3], 4.85.
For `CN1CCC[C@H]1[C@@H]1COc2cc([N+](=O)[O-])ccc2O1` the same measures were 4.82, 4.50 and 4.34.
For `CC(=O)Nc1ccc2c(c1)O[C@H]([C@@H]1CCCN1C)CO2` the same measures were 5.72, under 5.00 and 5.19.
For `CN1CCC[C@H]1[C@H]1COc2ccc([N+](=O)[O-])cc2O1` the same measures were 5.68, 4.37 and 4.48.
As for `CN1CCC[C@H]1[C@@H]1COc2cc(O)ccc2O1`, the results for the pKi in assay [1], in assay [2] and in assay [3] were 5.72, 4.57 and 4.30, respectively.
In the same order, the values of `CN1CCC[C@H]1[C@H]1COc2ccc(N)cc2O1` are 6.74, 4.72 and 6.85.
`CN1CCC[C@H]1[C@@H]1COc2cc(N)ccc2O1`: the pKi was 5.46 in assay [1] and 4.07 in assay [3].
Consider `CN1CCC[C@H]1[C@H]1COc2c(cccc2-c2ccccc2)O1`, for which the pKi was 5.28 in [1], 4.30 in assay [2] and 5.14 in assay [3].
For `CN(C)c1ccc2c(c1)O[C@@H]([C@@H]1CCCN1C)CO2` the same measures were 4.60, under 5.00 and 4.31.
Consider `CN1CCC[C@H]1[C@H]1COc2c(N)cccc2O1`, for which the Imax was found to be 31% in the assay with GH4-C1, 38.2% in assay [7], 31% in assay [10] and 21.8% in assay [13]. Besides, the Ratio Ki in assay [4] turned out to be 2.4. The pKi in assay [5] was 6.43; in assay [12], 6.81; in [1], 4.89; in assay [2] it was 4.35; in [3], 6.88. In addition, the negative-log EC50 (pEC50) in [6] is 5.62; in assay [8] it was 5.62; in [11], 8.30; in [14], 5.06. Moreover, the negative logarithm of the IC50 (pIC50) in assay [9] is 4.26.
`CN1CCC[C@H]1[C@H]1COc2c(O)cccc2O1`: the figures for the pKi in [1] and in [3] were under 4.00 and 5.77, respectively.
On to `CN1CCC[C@H]1[C@@H]1COc2c(cccc2[N+](=O)[O-])O1`, for which the pKi in [1] was 5.96; in assay [3], 4.91.
Regarding `CN1CCC[C@H]1[C@H]1COc2cc(N)ccc2O1`, the pKi is 5.07 in assay [1], under 5.00 in assay [2] and 4.13 in assay [3].
With `CN1CCC[C@H]1[C@H]1COc2cc([N+](=O)[O-])ccc2O1`, the values for the pKi in assay [1], in assay [2] and in [3] were 5.32, 4.87 and under 4.00, respectively.
In the case of `CN1CCC[C@H]1[C@@H]1COc2ncccc2O1`, the Imax with GH4-C1 stood at 26%; in assay [10], 26%; in assay [13] it was 24.2%. The Ratio Ki in assay [4] was found to be 0.43. For the same compound, the pKi in [5] was 6.94; in assay [12], 6.58; in [2], 4.05; in assay [3] it was 6.39. Further, the pEC50 in [6] and in assay [8] was 5.59 in each case.
With `CN1CCC[C@H]1[C@@H]1COc2ccc(N)cc2O1`, in assay [4], the Ratio Ki is 7.7. For the same compound, the pKi was 7.34 in assay [5]; 8.22 in assay [12]; 7.72 in assay [1]; 5.59 in assay [2]; 7.66 in assay [3]. The Imax stood at 24% in assay [7] and 36% in assay [13]. Besides, the pEC50 in assay [11] is 4.85; in [14], 4.72.
On to `CN1CCC[C@H]1[C@H]1COc2cc(-c3ccccc3)ccc2O1`, for which the pKi was 5.24 in assay [1], 5.68 in [2] and 4.04 in assay [3].
For `CN1CCC[C@H]1[C@H]1COc2c(cccc2[N+](=O)[O-])O1`, the pKi in assay [1] was 5.17; in assay [3], 6.47.
Turning to `CN1CCC[C@H]1[C@@H]1COc2ccc(O)cc2O1`, the Imax in the assay on GH4-C1 is 29%. Moreover, the Ratio Ki in assay [4] was 5.6. The results for the pKi in [5] and in assay [12] were 8.17 and 8.92, respectively. The negative-log EC50 (pEC50) in [6] and in assay [8] was 5.42 in each case.
As to `CN1CCC[C@H]1[C@@H]1COc2c(O)cccc2O1`, the values for the pKi in assay [1] and in assay [3] were 5.41 and 6.26, respectively.
For the compound `CN1CCC[C@H]1[C@@H]1COc2c(cccc2-c2ccccc2)O1`, the values for the pKi in [1], in assay [2] and in assay [3] were 5.57, 4.34 and 6.19, respectively.
For `CN1CCC[C@H]1[C@@H]1COc2ccccc2O1`, the Ratio Ki in assay [4] was found to be 1.29. The negative logarithm of the Ki (pKi) in assay [5] is 5.93; in [12], 6.04.
Turning to `CN1CCC[C@H]1[C@H]1COc2ccc(O)cc2O1`, the pKi in assay [1] was 6.15.

The term pKi denotes the negative decadic logarithm of the Ki, by convention in mol/L. Usually pEC50 stands for −log10 of the EC50, conventionally taken in molar units. For orientation: pIC50 means the IC50 on a negative log10 scale, so that one unit is a factor of ten.
